# Assay outcomes deposited in PubChem BioAssay by several laboratories.
# This is a sample that favours compounds with a hit; in the whole collection about 3.6% have one here.
# BB579 growth dn: chemicals that inhibit yeast BB579 growth in restrictive medium (lifespan-shortening candidates) | S. cerevisiae BB579 growth, OD615, 48 h | inhibition, % at 10 µM | actives 0.51% (n = 140,000) | AID 804;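 active = inhibition above a set limit, 3 SD over the mean compound inhibition, cut at about 44% in these data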
#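 Assay system: S. cerevisiae DeaD strain BB579 yeast. Medium: CSMM-D restrictive synthetic medium containing dextrose (glucose). Times: 4 h cell preincubation, 48 h compound exposure, 30 °C humidified. Signal: OD615 turbidity measurement. Benchmarks: positive control amphotericin B 10 µg/mL.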
# Measles CPE: protection of cells from measles virus; Measles virus-infected cells, CPE protection, absorbance; protection (pct of control), % at 4 µM; actives 1.5% (n = 140,000); AID 841; in the data active = protection mostly above about 24%, no sharp cut-off; inactive = mostly below about 26%
# Yeast lifespan up: yeast lifespan extension | actives 0.68% (n = 130,000) | inhibition of the nicotinamide effect, % at 10 µM | S. cerevisiae growth with nicotinamide, OD615; deaD strain in restrictive glucose medium;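 active = inhibition above a set limit, placed 3 SD over the median of all compounds, cut at about 26% in these data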;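 note: 0% = nicotinamide-treated wells and 100% = cells grown without nicotinamide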
#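 assay system = DeaD-strain S. cerevisiae | measured by = absorbance at 615 nm | probe or stimulus = nicotinamide 1.5 mM | buffer or medium = CSMM-D glucose medium, restrictive | times = 48 h at 30 °C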
# Phagocyt inh: blocks phagocytosis by macrophages; inhibition, % at 5 µM; actives 0.07% (n = 110,000); J774A.1 macrophage IgG-bead phagocytosis, imaging;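 active = inhibition above the mean of the plate negative controls plus 5 SD, cut at about 13% in these data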;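 note: phagocytic index as fraction of beads internalized from green versus red external bead signal; plate controls were DMSO negative control for no effect and cytochalasin-D positive control for full effect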
# RAM network inh: inhibitors of the yeast RAM network. S. cerevisiae dse1pr::URA3 reporter, 5-FOA growth OD615, 2 d; analog-sensitive cbk1-as2 kinase mutant strain. inhibition, % at 50 µM. actives 1.8% (n = 190,000). AID 868;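 active = inhibition above a set limit, 3 SD over mean compound inhibition, cut at about 8.4% in these data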;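 note: 0% = DMSO-only wells with no growth and 100% = 10 µM 1-NA-PP1 full growth; inhibition rescues growth on 5-FOA so higher OD means more RAM inhibition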
# Numbers without * were called inactive; nt = not tested or not shown; [ ] = dose if it differs, or a comment.
SMILES,BB579 growth dn,Measles CPE,Yeast lifespan up,Phagocyt inh,RAM network inh
O=C(Cc1ccc(-n2c(=S)[nH]c3ccccc3c2=O)cc1)N1CCN(c2ccccc2)CC1,-51.1,3.8,-3.9,-0.4,3.9
Nc1c(S(=O)(=O)c2ccccc2)c2nc3ccccc3nc2n1/N=C/c1cccc(O)c1,-43.1,3.3,-20.2,-0.7,4.4
OCCNCc1cc(Br)ccc1OCc1ccccc1,-5.2,31.9*,-4.4,-2.7,-1.0
CCn1ncc(Br)c1C(=O)Nc1cc(C)cc(C)c1,-27.7,8.7,-5.1,-3.3,1.1
Cc1ccc(-n2nc(CN3CCOCC3)c(-c3ccccc3)c2N)cc1Cl,3.7,3.8,-5.0,-2.1,0.0
Cc1cccc(C2(c3cccc(C)c3)OC(=O)c3ccccc32)c1,-58.7,3.6,-8.1,0.2,9.0*
COCCCN1C(=O)C(=O)/C(=C(/O)c2ccccc2)C1c1ccc(N(C)C)cc1 (stereo not given),-24.9,27.6,-6.0,-3.2,0.5
C/C(=N\NC(=O)Cc1cccn1C)c1cccs1,-32.4,0.5,-5.7,-2.4,-0.6
CN(C)S(=O)(=O)Oc1cccc(C(=O)Nc2ccc(Cl)c(Cl)c2)c1,-21.9,3.7,-16.7,1.1,9.9*
CCCCn1c(/N=C/c2c[nH]c3ccccc23)nc2ccccc21,43.5*,5.0,-18.9,3.1,-1.6
CCCn1c2c(c(O)c(C(=O)Nc3ccccn3)c1=O)CCCC2,nt,nt,nt,0.1,nt
Cc1ccc(C(=O)c2ccc(C)cc2)cc1,nt,nt,nt,nt,-0.1
NC(=O)COC(=O)CCSc1ccc(Cl)cc1,nt,nt,nt,nt,0.2
CCCc1c(C)nn(-c2ncccc2[N+](=O)[O-])c1C,nt,nt,nt,nt,-0.7
Cc1ccc(SCC(=O)c2c(C)[nH]c3ccccc23)cc1,-27.8,40.6*,2.4,-7.4,6.3
CC1CCCC(C)N1C(=O)CSc1nnc(NC(=O)Cc2cccs2)s1 (stereo not given),1.6,46.3*,-18.7,-0.5,5.0
Cc1cc(S(=O)(=O)N2CCN(c3c(C)cccc3C)CC2)ccc1F,-34.2,-0.2,1.2,1.5,10.2*
CN(CC(O)CON=C1c2ccccc2-c2ccccc21)S(=O)(=O)c1ccc(Br)cc1 (stereo not given),-14.2,40.9,-0.9,-7.9,9.3*
CC(C)(C)NC(=O)NC(=O)COC(=O)c1cc[n+]([O-])cc1,nt,nt,nt,nt,0.3
CC1CC(C)CN(C(=O)Cn2c(=O)n(CCCCC(=O)NC3CCCC3)c(=O)c3ccccc32)C1 (stereo not given),-20.9,5.2,0.5,-2.2,2.2
COc1ccccc1NS(=O)(=O)c1cc([N+](=O)[O-])ccc1N/N=C/c1c(C)[nH]c2ccccc12,-43.3,0.5,-4.7,-0.5,10.8*
C[C@H](NS(=O)(=O)c1ccccc1F)C(=O)OCC(=O)N1CCc2ccccc21,-1.0,6.0,-12.8,-1.0,0.5
COc1cc(/C=C/C(=O)OCC(=O)NCc2cccs2)ccc1OCC#N,-11.2,25.3,-4.4,5.5,3.6
O=C(/C=C/c1cccc([N+](=O)[O-])c1)c1cccs1,-10.1,0.5,28.2*,-4.7,3.2
COC(=O)c1sc2ccccc2c1-n1cccc1C(=O)C(=O)Nc1ccc(C)cc1,-53.9,4.0,37.7*,nt,5.9
SMILES,BB579 growth dn,Measles CPE,Yeast lifespan up,Phagocyt inh,RAM network inh
CCOC(=O)Cn1c(=O)c2c(nc3n2CCN3c2ccc(C)cc2)n(C)c1=O,nt,nt,nt,-2.4,nt
COc1ccccc1-c1cc(C(F)(F)F)c(C#N)c(=O)[nH]1,nt,nt,nt,nt,3.8
Cc1cccc(N(CC(=O)NCCSc2nc3ccccc3s2)S(=O)(=O)c2ccccc2)c1,-31.0,13.1,-1.5,-10.2,10.8*
CCOC(=O)N1CCN(S(=O)(=O)c2ccc(OCC(=O)OC)c(C)c2)CC1,-9.2,2.6,-9.1,-1.4,0.6
O=C(NCCCO)/C(=C/c1ccc(-c2cccc([N+](=O)[O-])c2)o1)NC(=O)c1ccccc1,nt,nt,nt,nt,8.5*
Cn1c(=O)c2c(=O)cc(NNC(=O)CC#N)[nH]c2n(C)c1=O,nt,nt,nt,nt,0.5
Cc1cc(C)c(OCC(=O)N/N=C/c2ccc3c(c2)OCO3)c(C)c1,-9.3,3.0,0.2,-6.5,1.1
COc1ccc(N=Cc2c(O)[nH]c3ccccc23)cc1,-25.2,45.7*,-26.4,nt,1.1
O=S(=O)(Nc1ccc(Cc2ccncc2)cc1)c1cccs1,-12.7,45.8*,13.5,4.7,1.5
COc1ccc2c(CC(=O)NCc3cccs3)coc2c1,nt,nt,nt,nt,2.1
COc1cc(CNc2cccc(C(=O)O)c2)cc(Br)c1OCC(=O)NC(C)(C)C,-29.3,14.2,2.8,-0.7,0.0
COc1ccc(C2NCCc3sccc32)cc1 (stereo not given),nt,nt,nt,nt,-0.8
CCOC(=O)C(=NCCCN(C)C)NNc1ccc(Br)cc1,92.4*,8.3,-10.0,-3.9,-1.6
Cc1ccc2cn[nH]c2c1[N+](=O)[O-],nt,nt,nt,nt,2.8
Cc1cccc(NC(=S)N(Cc2cccs2)Cc2cc3cc(C)ccc3[nH]c2=O)c1,-35.6,12.6,3.0,-12.0,4.3
COC(=O)CCCCC1SCC(NC(=O)c2ccccc2)C1=O (stereo not given),nt,nt,nt,nt,2.0
Cc1cc(C=C2C(=O)CCCC2=O)c(C)n1-c1ccccc1,6.0,8.2,24.1,-5.5,0.1
CCOCC(=O)Nc1c(C(=O)Nc2ccc(OC)cc2OC)oc2ccccc12,-45.0,5.1,-7.2,-0.7,10.8*
Cn1cc(S(=O)(=O)Nc2ccc(Br)cc2F)c(=O)n(C)c1=O,22.6,60.9*,-8.4,0.1,0.5
Cc1ccccc1Nc1nc2ccccc2s1,-34.6,43.2*,-7.6,1.3,0.2
COc1cc2c(cc1OC)C(c1ccc3c(c1)OCO3)C1=C(CC(C)(C)CC1=O)N2 (stereo not given),-12.9,24.8*,0.3,nt,1.7
CCOC(=O)CSc1nc2sc3c(c2c(=O)[nH]1)CC(C)(CC)OC3 (stereo not given),-29.9,12.8,-1.3,-0.6,1.1
CCOc1ccc(Br)cc1S(=O)(=O)Nc1ccc(NC(=O)c2ccccc2F)cc1,-43.8,10.4,2.2,nt,2.4
CC(=O)N(C)C1=C(O)c2ccccc2C(=O)C1=O,-27.2,39.2*,-1.0,-0.5,-0.4
O=C(CC(=O)c1ccccc1O)c1ccc(F)cc1,53.3*,6.7,-18.4,-0.5,3.2
SMILES,BB579 growth dn,Measles CPE,Yeast lifespan up,Phagocyt inh,RAM network inh
CCN(C(=O)CSc1nc2nc(C)cc(C)n2n1)C1CCS(=O)(=O)C1 (stereo not given),nt,nt,nt,nt,2.3
Cc1ccc(S(=O)(=O)N2CCC(C(=O)NCCc3ccc(S(N)(=O)=O)cc3)CC2)cc1,-30.6,15.7,-13.9,-1.1,8.9*
N=C1C(c2nc(-c3ccc(Br)cc3)cs2)=C(O)CN1NC(=O)c1ccc([N+](=O)[O-])cc1,nt,nt,nt,nt,3.0
O=C(NC(NC(=S)Nc1ccccc1Cl)C(Cl)(Cl)Cl)c1cccc(Cl)c1 (stereo not given),-12.3,11.1,3.3,-3.7,9.4*
COC(=O)c1sc(NC(=O)/C=C/c2ccccc2Cl)nc1C,nt,nt,nt,nt,4.0
Cc1cccc(S(=O)(=O)c2c(N)n(/N=C/c3ccccc3)c3nc4ccccc4nc23)c1,-67.1,59.5*,-4.1,-0.5,7.6
